Reference: ChEMBL document CHEMBL1128190, “Inhibition of E-selectin-, ICAM-1-, and VCAM-1-mediated cell adhesion by benzo[b]thiophene-, benzofuran-, indole-, and naphthalene-2-carboxamides: identification of PD 144795 as an antiinflammatory agent” (J Med Chem, 1995)
Blank lines part the entries; values can stand above or below the compound they belong to.

Key:
[1] = The compound was tested for cell adhesion by measuring the inhibitory concentration against Human umbilical vein endothelial cell (HUVEC) activation, using Na51CrO4 as radioligand at 50 uM; assay type: functional
Rattus norvegicus [2] = experiment: Inhibitory activity against Mycobacterium-induced foot-pad edema(MFE)at 50 mg/kg; assay type: functional
[3] = Inhibitory activity against E-Selectin mediated cell adhesion in Human umbilical endothelial cell culture, by using HUVEC surface expression assay at 50 uM; assay type: functional
How it was run: (§1)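 Confluent HUVECs were given compound 30 min before TNF-α (140 U/mL final), then incubated 4 h at 37 °C. Cells were formalin-fixed and surface E-selectin detected by cell ELISA (mouse anti-E-selectin 0.5 μg/mL, peroxidase anti-mouse IgG), with absorbance at 414 nm. Unstimulated background was subtracted and results given as % inhibition versus vehicle. IC50 came from linear regression; average of two assays, each in triplicate.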

[4] = Inhibitory activity against intercellular adhesion molecule (ICAM)-1 mediated cell adhesion in Human umbilical endothelial cell culture, by using HUVEC surface expression assay at 50 uM; assay type: functional
How it was run: (§2)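 HUVECs were pretreated with compound for 30 min, then stimulated with TNF-α (140 U/mL final) for 4 h at 37 °C. After formalin fixation, surface ICAM-1 was measured by cell ELISA (mouse anti-ICAM-1 0.5 μg/mL, peroxidase anti-mouse IgG), with absorbance at 414 nm. Unstimulated background was subtracted and results given as % inhibition versus vehicle. IC50 came from linear regression; average of two triplicate assays.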

[5] = Cell adhesion measured using the inhibitory concentration against Human umbilical vein endothelial cell (HUVEC) activation, with Na51CrO4 as radioligand at 100 uM; assay type: functional
How it was run: (§3)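 Confluent second-passage HUVEC monolayers were stimulated with TNF-α (200 U/mL) for 4 h with or without compound at 100 μM, then washed. Fresh human neutrophils labelled with Na⁵¹CrO₄ (5 × 10⁵) were added for 30 min at 37 °C. Non-adherent cells were aspirated and adherent cells lysed in NH₄OH; lysates were γ-counted. Results are % inhibition of TNF-stimulated adherence, triplicate. IC50 came from linear regression at 33.3–1.0 μM.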

[6] = The compound was tested for cell adhesion by measuring the inhibitory concentration against Human umbilical vein endothelial cell (HUVEC) activation, using Na51CrO4 as radioligand at 100 uM; assay type: functional; how it was run: as §3
Rattus norvegicus [7] = experiment: Inhibitory activity against Mycobacterium-induced foot-pad edema(MFE) at 50 mg/kg; assay type: functional
[8] = The compound was tested for cell adhesion by measuring the inhibitory concentration against Human umbilical vein endothelial cell (HUVEC) activation, using Na51CrO4 as radioligand.; assay type: functional, cell-based
[9] = Inhibitory activity against E-Selectin mediated cell adhesion in Human umbilical endothelial cell culture, by using HUVEC surface expression assay.; assay type: functional, cell-based; how it was run: as §1
[10] = Inhibitory activity against intercellular adhesion molecule (ICAM)-1 mediated cell adhesion in Human umbilical endothelial cell culture, by using HUVEC surface expression assay.; assay type: functional, cell-based; how it was run: as §2
[11] = The compound was tested for inhibitory activity against intercellular adhesion molecule (ICAM)-1 mediated cell adhesion in Human aortic endothelial cell culture, by using HAEC surface expression assay at 50 uM; assay type: functional
How it was run: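 Confluent human aortic endothelial cells were incubated with TNF-α (250 U/mL) and compound (0.005% DMSO final) for 18 h. Cells were formalin-fixed and probed with anti-ICAM-1 mAb (2 h, 37 °C), then peroxidase anti-mouse IgG (1 h) and colour reagent (15 min). Read-out was OD414.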

[12] = The compound was tested for inhibitory activity against E-Selectin mediated cell adhesion in Human umbilical endothelial cell culture, by using HUVEC surface expression assay.; assay type: functional, cell-based
How it was run: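 Confluent HUVECs were given compound 30 min before TNF-α (140 U/mL final), then incubated 4 h at 37 °C. Unstimulated background was subtracted and results given as % inhibition versus vehicle. IC50 came from linear regression; average of two assays, each in triplicate.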

[13] = The compound was tested for inhibitory activity against intercellular adhesion molecule (ICAM)-1 mediated cell adhesion in Human umbilical endothelial cell culture, by using HUVEC surface expression assay.; assay type: functional, cell-based
How it was run: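 HUVECs were pretreated with compound for 30 min, then stimulated with TNF-α (140 U/mL final) for 4 h at 37 °C. Unstimulated background was subtracted and results given as % inhibition versus vehicle. IC50 came from linear regression; average of two triplicate assays.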

[14] = The compound was tested for cell adhesion by measuring the inhibitory concentration against Human umbilical vein endothelial cell (HUVEC) activation, using calcein-AM as radioligand at 100 uM; assay type: functional
[15] = The compound was tested for cell adhesion by measuring the inhibitory concentration against Human umbilical vein endothelial cell (HUVEC) activation, using calcein-AM radioligand at 100 uM; assay type: functional
[16] = The compound was tested for cell adhesion by measuring the inhibitory concentration against Human umbilical vein endothelial cell (HUVEC) activation, using calcein-AM as radioligand at 33 uM; assay type: functional
[17] = The compound was tested for inhibitory activity against vascular cell adhesion molecule (VCAM)-1 mediated cell adhesion in Human aortic endothelial cell culture, by using HAEC surface expression assay at 50 uM; assay type: functional
How it was run: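 Human aortic endothelial cells at confluence were incubated with TNF-α (250 U/mL) and compound (0.005% DMSO final) for 18 h, then formalin-fixed. Cells were probed with anti-VCAM-1 mAb (2 h, 37 °C), then biotin anti-mouse IgG+IgM F(ab)₂ (1 h), then [¹²⁵I]streptavidin (15 min, 4 °C). NaOH digests were counted.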

[18] = cell adhesion assay; measuring the inhibitory concentration against Human umbilical vein endothelial cell (HUVEC) activation, using Na51CrO4 as radioligand at 100 uM; assay type: functional; settings: in the assay text read “calcein-AM” for “Na51CrO4”
[19] = The compound was tested for inhibitory activity against vascular cell adhesion molecule (VCAM)-1 mediated cell adhesion in Human aortic endothelial cell culture, by using HAEC surface expression assay at 50 micro M
[20] = The compound was tested for inhibitory activity against intercellular adhesion molecule (ICAM)-1 mediated cell adhesion in Human aortic endothelial cell culture, by using HAEC surface expression assay at 50 micro M

Compound: COc1ccc2c(c1)c(OC(C)C)c(C(N)=O)[s+]2[O-] (stereo not given) [listing 1 of 2 here]
inhibition at 50 µM [1]: 20%
inhibition in vivo at 50 mg/kg (Rattus norvegicus [2]): 5%
inhibition at 50 µM [3]: 25%
inhibition at 50 µM [4]: 24%

Compound: CC(C)Oc1c(C(N)=O)sc2ccc([N+](=O)[O-])cc12
inhibition at 100 µM [5]: 40%

Compound: CCNC(=O)c1c(OC(C)C)c2cc(OC)ccc2[s+]1[O-] (stereo not given)
inhibition at 100 µM [6]: 36%

IC50 [8]: 4 µM
IC50 [9]: 9.6 µM
IC50 [10]: 5.7 µM
Compound: COc1ccc2c(c1)c(OC(C)C)c(C(N)=O)[s+]2[O-] (stereo not given) [listing 2 of 2 here]
inhibition in vivo at 50 mg/kg (Rattus norvegicus [7]): 83%

IC50 [12]: 3.3 µM
IC50 [13]: 3.5 µM
IC50 [8]: 6.4 µM
Compound: CC(C)Oc1c(C(N)=O)sc2ccc(O)cc12
inhibition at 50 µM [11]: 91%

Compound: COc1ccc2sc(C(=O)Nc3ccccc3)c(OC(C)C)c2c1
inhibition at 100 µM [5]: 12%

Compound: CC(C)Oc1c(C(N)=O)oc2ccc(Cl)cc12
inhibition at 100 µM [5]: 52%

Compound: COc1ccc2sc(C(N)=O)c(Oc3ccccc3)c2c1
inhibition at 100 µM [5]: 59%

Compound: COc1ccc2c(c1)c(OC(C)C)c(C(=O)Nc1ccccc1)[s+]2[O-] (stereo not given)
inhibition at 100 µM [14]: < 4%

Compound: COc1ccc2sc(C(=O)Nc3ccccc3C(=O)O)c(OC(C)C)c2c1
inhibition at 100 µM [5]: 35%

Compound: COc1ccc2sc(C(=O)NCc3ccccc3)c(OC(C)C)c2c1
inhibition at 100 µM [15]: 35%

Compound: COc1ccc2sc(C(N)=O)c(SCCN)c2c1
inhibition at 33 µM [16]: 0%

Compound: CC(C)Oc1c(C(N)=O)sc2ccc(N)cc12
inhibition at 100 µM [5]: 49%

IC50 [8]: 50 µM
Compound: COc1ccc2sc(C(=O)Nc3ccc(C(=O)O)cc3)c(OC(C)C)c2c1

Compound: CC(C)Sc1c(C(N)=O)sc2ccccc12
inhibition at 100 µM [5]: 34%

Compound: COc1ccc2sc(C(=O)NCCCCC(=O)O)c(OC(C)C)c2c1
inhibition at 100 µM [5]: 9%

Compound: CCNC(=O)c1ccc2ccc(OC)cc2c1OC(C)C
inhibition at 100 µM [5]: 73%

Compound: CC(C)Oc1c(C(N)=O)sc2ccc(Cl)cc12
inhibition at 100 µM [5]: 72%

IC50 [12]: 7.9 µM
IC50 [13]: 5 µM
IC50 [8]: 14 µM
Compound: COc1ccc2oc(C(N)=O)c(OC(C)C)c2c1

IC50 [9]: 5 µM
IC50 [10]: 2.7 µM
Compound: CC(C)Oc1c(C(N)=O)[s+]([O-])c2ccc(O)cc12 (stereo not given)

Compound: COc1ccc2sc(C(N)=O)c(SC)c2c1
inhibition at 100 µM [5]: 81%

Compound: COc1ccc2c(c1)c(OC(C)C)c(C(=O)NCc1ccccc1)[s+]2[O-] (stereo not given)
inhibition at 100 µM [5]: 15%

IC50 [12]: 7.9 µM
IC50 [13]: 2.5 µM
IC50 [8]: 8 µM
Compound: COc1ccc2[nH]c(C(N)=O)c(OC(C)C)c2c1
inhibition at 50 µM [11]: 89%
inhibition at 50 µM [17]: 83%

Compound: CC(C)Oc1c(C(N)=O)ccc2ccccc12
inhibition at 100 µM [5]: < 4%

Compound: COc1ccc2sc(C(=O)NC(C)C)c(SC(C)C)c2c1
inhibition at 33 µM [16]: 22%

Compound: CC(C)Oc1c(C(N)=O)[s+]([O-])c2ccccc12 (stereo not given)
inhibition at 100 µM [18]: < 4%

Compound: COc1ccc2c(OC(C)C)c(C(N)=O)sc2c1
inhibition at 100 µM [5]: 24%

Compound: COc1ccc2sc(C(N)=O)c(OCc3ccccc3)c2c1
inhibition at 100 µM [5]: 57%

IC50 [12]: 1.4 µM
IC50 [13]: 6.6 µM
IC50 [8]: 15 µM
Compound: CNC(=O)c1sc2ccc(OC)cc2c1OC(C)C
Inhibition [19]: 83%
Inhibition [20]: 85%

Compound: COc1ccc2oc(C(=O)Nc3ccccc3)c(OC(C)C)c2c1
inhibition at 100 µM [5]: < 4%
